In paper PMC3384716 (Steroids, 2012):

Columns and labels:
[1] = molecular target: T1, PR (Homo sapiens, UniProt P06401); experiment: PR reporter gene assay; assay type: cell-based
T1 sequence (P06401 165-933 limits assumed): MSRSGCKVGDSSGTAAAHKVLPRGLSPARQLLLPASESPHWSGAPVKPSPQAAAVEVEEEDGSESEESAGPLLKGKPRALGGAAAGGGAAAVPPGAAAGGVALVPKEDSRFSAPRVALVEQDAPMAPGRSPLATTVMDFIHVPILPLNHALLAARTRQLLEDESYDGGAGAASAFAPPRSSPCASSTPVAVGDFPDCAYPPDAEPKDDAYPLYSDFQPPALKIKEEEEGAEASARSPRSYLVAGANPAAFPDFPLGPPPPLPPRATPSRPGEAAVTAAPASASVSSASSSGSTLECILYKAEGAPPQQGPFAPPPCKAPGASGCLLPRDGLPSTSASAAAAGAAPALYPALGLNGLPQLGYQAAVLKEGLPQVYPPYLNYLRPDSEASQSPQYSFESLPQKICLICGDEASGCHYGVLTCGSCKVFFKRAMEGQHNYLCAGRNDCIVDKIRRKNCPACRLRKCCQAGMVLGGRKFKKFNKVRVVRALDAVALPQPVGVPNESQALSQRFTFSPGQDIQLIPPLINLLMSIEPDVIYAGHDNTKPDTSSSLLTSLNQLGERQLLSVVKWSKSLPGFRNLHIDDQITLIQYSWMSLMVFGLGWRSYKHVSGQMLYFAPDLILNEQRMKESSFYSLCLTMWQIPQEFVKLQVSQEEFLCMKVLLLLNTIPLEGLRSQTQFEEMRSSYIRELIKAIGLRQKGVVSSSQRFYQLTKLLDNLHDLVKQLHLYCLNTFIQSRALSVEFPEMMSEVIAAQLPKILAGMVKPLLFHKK

[2] = molecular target: T2, ER (Homo sapiens, UniProt P03372); experiment: ER reporter gene assay; assay type: cell-based; conditions: 10 μM compound, 5 nM estradiol, 24 h; % of maximal luciferase activity (100%)
T2 sequence (P03372 1-595): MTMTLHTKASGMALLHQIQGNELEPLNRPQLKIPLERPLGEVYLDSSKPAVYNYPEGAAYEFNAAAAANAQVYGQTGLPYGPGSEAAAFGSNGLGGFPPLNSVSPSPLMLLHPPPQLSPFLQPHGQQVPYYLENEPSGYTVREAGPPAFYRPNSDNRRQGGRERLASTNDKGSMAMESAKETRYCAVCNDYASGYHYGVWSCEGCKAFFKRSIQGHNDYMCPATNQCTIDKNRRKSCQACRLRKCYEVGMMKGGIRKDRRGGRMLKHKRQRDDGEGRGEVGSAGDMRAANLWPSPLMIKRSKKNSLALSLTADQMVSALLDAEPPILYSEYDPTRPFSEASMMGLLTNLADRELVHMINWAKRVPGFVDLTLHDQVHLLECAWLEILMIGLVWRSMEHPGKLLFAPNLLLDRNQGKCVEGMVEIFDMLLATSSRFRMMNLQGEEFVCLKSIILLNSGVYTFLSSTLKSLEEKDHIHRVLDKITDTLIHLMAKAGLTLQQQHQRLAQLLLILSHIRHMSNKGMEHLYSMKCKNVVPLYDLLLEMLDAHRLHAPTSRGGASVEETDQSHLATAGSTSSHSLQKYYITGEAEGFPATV

[3] = test system: endogenous PR-regulated alkaline phosphatase activity in T47D breast cancer cells; experiment: Progesterone-induced alkaline phosphatase assay in T47D cells; assay type: cell-based, human; conditions: by 5 μM
Procedure, shortened: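 T47D cells were moved to phenol red-free medium with 10% charcoal-dextran FBS four days ahead. Cells were seeded overnight, then treated 24 h with 2.5 nM progesterone ± test compound in DMSO. Supernatant assayed with CSPD/diethanolamine pH 9.5 buffer, 1 h at RT, luminescence (542 nm). Untreated-compound activity = 100%; ≥3 experiments, mean ± SEM.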

[4] = molecular target: purified luciferase protein (Photinus pyralis, UniProt P08659); experiment: Enzyme inhibition assay with purified luciferase protein; assay type: biochemical; conditions: 0.05 ng pure luciferase protein, 10 μM compound
Procedure, shortened: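 Purified firefly luciferase was used at a final 0.01 ng/μl in OneGlo buffer, with test compound diluted to 10 μM in buffer. After adding BrightGlo luciferase reagent, samples were held 5 min and luminescence measured.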

[5] = molecular target: T3, alkaline phosphatase (AlkP) (Homo sapiens, UniProt P05186); experiment: Direct alkaline phosphatase inhibition in cell lysates; assay type: biochemical; conditions: lysates of progesterone-treated cells, 10 μM compound, 15 minutes
T3 sequence (P05186 18-524): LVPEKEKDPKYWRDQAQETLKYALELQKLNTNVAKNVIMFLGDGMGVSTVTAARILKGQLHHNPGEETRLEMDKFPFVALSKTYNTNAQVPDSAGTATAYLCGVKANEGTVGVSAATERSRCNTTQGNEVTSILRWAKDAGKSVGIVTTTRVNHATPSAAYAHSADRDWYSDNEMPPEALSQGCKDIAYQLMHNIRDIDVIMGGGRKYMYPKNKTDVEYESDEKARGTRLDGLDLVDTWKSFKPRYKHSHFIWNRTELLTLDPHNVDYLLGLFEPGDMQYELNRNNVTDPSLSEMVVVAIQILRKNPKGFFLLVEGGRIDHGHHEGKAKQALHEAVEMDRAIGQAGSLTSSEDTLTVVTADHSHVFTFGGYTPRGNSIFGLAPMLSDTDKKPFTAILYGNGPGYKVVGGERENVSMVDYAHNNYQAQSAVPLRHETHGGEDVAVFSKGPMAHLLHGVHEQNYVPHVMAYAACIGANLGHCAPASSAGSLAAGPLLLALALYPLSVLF
Procedure, shortened: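 Lysates of cells given 2.5 nM progesterone to induce AlkP were aliquoted and exposed to 10 μM test compound for 15 min. Then added: buffer of 100 mM diethanolamine pH 9.5, 1 mM MgCl2, 0.4 mM CSPD chemiluminescent substrate and 1X Emerald II enhancer. After 1 h at room temperature, luminescence was read.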

[6] = test system: alkaline phosphatase mRNA; experiment: qRT-PCR of progesterone-induced alkaline phosphatase mRNA; assay type: cell-based, human; conditions: 10 nM P, 24 h
[7] = test system: pS2 mRNA; experiment: qRT-PCR of 17β-estradiol-induced pS2 mRNA; assay type: cell-based; conditions: 2 hours; compound 51 at 5 μM
[8] = molecular target: T4, purified full length recombinant human PR-B (Homo sapiens, UniProt P06401); experiment: Competitive radiometric receptor binding assay
T4 sequence (P06401 1-933): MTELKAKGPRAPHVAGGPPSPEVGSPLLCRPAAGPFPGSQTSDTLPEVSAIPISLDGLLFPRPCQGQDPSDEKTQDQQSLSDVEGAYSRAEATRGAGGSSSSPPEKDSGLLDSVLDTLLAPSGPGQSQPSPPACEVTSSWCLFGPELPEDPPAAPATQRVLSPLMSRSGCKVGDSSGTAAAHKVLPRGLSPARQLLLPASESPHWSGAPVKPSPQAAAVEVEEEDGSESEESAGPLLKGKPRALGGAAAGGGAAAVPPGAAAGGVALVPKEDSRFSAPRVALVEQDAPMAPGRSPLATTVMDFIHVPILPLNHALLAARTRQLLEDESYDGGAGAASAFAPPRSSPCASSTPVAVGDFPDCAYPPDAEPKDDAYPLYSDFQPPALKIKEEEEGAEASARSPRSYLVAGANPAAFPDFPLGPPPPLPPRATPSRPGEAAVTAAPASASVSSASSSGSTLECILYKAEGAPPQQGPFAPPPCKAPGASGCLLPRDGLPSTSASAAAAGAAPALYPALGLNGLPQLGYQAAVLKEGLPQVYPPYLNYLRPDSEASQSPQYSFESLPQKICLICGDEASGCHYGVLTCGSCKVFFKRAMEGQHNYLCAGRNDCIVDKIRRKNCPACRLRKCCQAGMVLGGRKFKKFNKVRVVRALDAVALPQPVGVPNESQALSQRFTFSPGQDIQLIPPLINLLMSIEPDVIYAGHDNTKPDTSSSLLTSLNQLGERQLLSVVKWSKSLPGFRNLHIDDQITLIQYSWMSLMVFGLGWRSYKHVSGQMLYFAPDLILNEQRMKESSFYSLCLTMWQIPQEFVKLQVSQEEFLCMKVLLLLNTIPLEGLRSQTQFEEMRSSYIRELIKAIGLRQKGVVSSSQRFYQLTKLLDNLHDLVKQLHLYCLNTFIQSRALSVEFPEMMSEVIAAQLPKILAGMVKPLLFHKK

Sequence of purified luciferase protein (P08659 whole entry): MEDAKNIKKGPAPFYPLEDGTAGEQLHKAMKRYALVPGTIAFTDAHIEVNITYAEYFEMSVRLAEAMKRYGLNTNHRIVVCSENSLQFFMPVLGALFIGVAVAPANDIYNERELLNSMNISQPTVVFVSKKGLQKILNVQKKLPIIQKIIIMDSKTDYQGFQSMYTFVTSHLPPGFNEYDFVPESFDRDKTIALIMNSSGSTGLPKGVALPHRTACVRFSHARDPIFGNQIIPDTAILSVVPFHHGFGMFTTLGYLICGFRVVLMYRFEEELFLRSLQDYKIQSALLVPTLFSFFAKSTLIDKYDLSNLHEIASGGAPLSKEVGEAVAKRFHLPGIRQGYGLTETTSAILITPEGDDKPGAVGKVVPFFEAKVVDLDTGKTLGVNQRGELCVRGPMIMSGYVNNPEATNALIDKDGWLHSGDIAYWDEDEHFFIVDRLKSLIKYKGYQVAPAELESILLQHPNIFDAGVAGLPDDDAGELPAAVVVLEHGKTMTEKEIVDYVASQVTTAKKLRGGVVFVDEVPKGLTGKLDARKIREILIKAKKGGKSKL

SMILES: CCC(CC)CSc1nc2c([nH]1)c(=S)n(C)c(=O)n2C [Compound 51, 6-thio-8-(2-ethylbutyl)thiotheophylline]
- agonist activity ([1]; concentrations of 30 μM and higher): no observed agonist activity
- fold more potent inhibitor of PR than GR ([1]; same T47D cells, same MMTV-luciferase reporter): 6.1 fold
- Reporter Assay (% Activity) ER [2]: 54%
- inhibition of progesterone-induced AlkP activity at 5 μM [3]: complete inhibition
- direct inhibition of luciferase enzymatic activity [4]: did not inhibit
- direct inhibition of alkaline phosphatase activity in lysates [5]: failed to significantly inhibit activity
- inhibition of progesterone induction of AlkP mRNA ([6]; 5 μM compound): 74%
- inhibition of progesterone induction of AlkP mRNA (in words) ([6]; 10 μM compound): completely blocked
- effect on 17β-estradiol induction of pS2 mRNA [7]: no effect
- fold weaker binding to PR than R5020 ([8]; 10 nM tritiated R5020, 10 nM PR-B, 18-24 h at 0°C): 4,700 fold
- ability to compete with radio-labeled R5020 for binding to PR ([8]; at functionally significant concentrations): little or no ability to compete
